Experimental data published in ChEMBL document CHEMBL4196176, “Structure-Based Design of MptpB Inhibitors That Reduce Multidrug-Resistant Mycobacterium tuberculosis Survival and Infection Burden in Vivo” (J Med Chem, 2018).
Calls of active or inactive are those of the source. No cut-off for these calls is given here.

Key:
[1] = biological target: T1, Tyrosine-protein phosphatase non-receptor type 1 (Homo sapiens, UniProt P18031); test: Inhibition of human PTP1B using pNPP as substrate preincubated for 15 mins followed by substrate addition and measured after 15 mins
T1 sequence (P18031 whole entry): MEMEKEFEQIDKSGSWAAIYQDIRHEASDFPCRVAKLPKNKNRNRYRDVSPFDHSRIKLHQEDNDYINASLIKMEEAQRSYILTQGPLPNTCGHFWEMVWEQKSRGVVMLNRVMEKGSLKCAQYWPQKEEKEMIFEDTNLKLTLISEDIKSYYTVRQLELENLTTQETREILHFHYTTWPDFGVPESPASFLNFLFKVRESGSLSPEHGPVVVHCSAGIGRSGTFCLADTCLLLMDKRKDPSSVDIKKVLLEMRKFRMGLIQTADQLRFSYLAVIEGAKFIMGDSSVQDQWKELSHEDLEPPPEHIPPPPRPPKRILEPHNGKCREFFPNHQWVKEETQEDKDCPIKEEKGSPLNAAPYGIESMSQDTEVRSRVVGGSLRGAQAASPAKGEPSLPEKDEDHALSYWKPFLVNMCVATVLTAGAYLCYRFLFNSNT

[2] = biological target: Dual specificity protein phosphatase 3 (Homo sapiens, UniProt P51452); test: Inhibition of human VHR using pNPP as substrate preincubated for 15 mins followed by substrate addition and measured after 15 mins
How it was run: (§1)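 His-tagged MptpA/MptpB expressed in E. coli BL21(DE3); VHR and hPTP1B purified as GST fusions with the tag cleaved. 0.5 μg protein in Tris/BisTris/acetate buffer (pH 7 MptpB, 6.5 MptpA, 6 hPTP1B, 5 VHR) with compound at 0–250 μM, 15 min at room temperature. pNPP added to 0.35 mM for 15 min, quenched with NaOH, read at 405 nm against a pNP curve. No-enzyme blanks.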

[3] = Inhibition of Mycobacterium tuberculosis H37Rv His-tagged ptpA expressed in Escherichia coli BL21(DE3) using pNPP as substrate preincubated for 15 mins followed by substrate addition and measured after 15 mins; how it was run: as §1
[4] = tested on: J774.A1; test: Cytotoxicity against mouse J774A.1 cells assessed as reduction in cell viability at 50 to 150 uM after 24 hrs by MTT assay; assay type: cell-based; conditions: j774.a1, 24 h
How it was run: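 MTT viability assay in J774A.1 cells seeded at 6 × 10^3/well and adhered overnight. Inhibitor in DMSO or DMSO only added for 24 h. MTT (5 mg/mL in PBS) added for 4 h, formazan dissolved in DMSO with Sorensen's glycine buffer, absorbance read at 570 nm.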

[5] = biological target: T2, Phosphotyrosine protein phosphatase (Mycobacterium tuberculosis, UniProt A0A045ISB3); test: Inhibition of Mycobacterium tuberculosis H37Rv His-tagged ptpB expressed in Escherichia coli BL21(DE3) using pNPP as substrate preincubated for 15 mins followed by substrate addition and measured after 15 mins
T2 sequence (A0A045ISB3 whole entry): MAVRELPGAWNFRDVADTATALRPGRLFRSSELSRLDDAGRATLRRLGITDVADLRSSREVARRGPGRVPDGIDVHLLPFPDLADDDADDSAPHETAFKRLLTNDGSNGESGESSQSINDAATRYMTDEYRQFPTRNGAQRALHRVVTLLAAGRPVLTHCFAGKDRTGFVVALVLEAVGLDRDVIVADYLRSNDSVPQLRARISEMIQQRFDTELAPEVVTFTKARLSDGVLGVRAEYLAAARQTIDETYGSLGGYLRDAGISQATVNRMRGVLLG

[6] = tested on: Cavia porcellus; test: Cmax in Dunkin Hartley guinea pig at 2.5 mg/kg, ip after 0.5 hrs post dose; assay type: ADME, organism-based; set-up: dose 2.5 mg/kg, route intraperitoneal; conditions: in vivo
[7] = tested on: Cavia porcellus; test: AUCinfinity in Dunkin Hartley guinea pig at 5 mg/kg, po; assay type: ADME, organism-based; set-up: dose 5 mg/kg, time infinity, route oral; conditions: in vivo, BLD = below limit of detection
[8] = tested on: Cavia porcellus; test: Half life in Dunkin Hartley guinea pig at 2.5 mg/kg, ip; assay type: ADME, organism-based; conditions: in vivo
[9] = tested on: Cavia porcellus; test: Cmax in Dunkin Hartley guinea pig at 5 mg/kg, po after 0.25 hrs post dose; assay type: ADME, organism-based; set-up: dose 5 mg/kg, route oral; conditions: in vivo, BLD = below limit of detection
[10] = tested on: Cavia porcellus; test: AUCinfinity in Dunkin Hartley guinea pig at 2.5 mg/kg, ip; assay type: ADME, organism-based; set-up: dose 2.5 mg/kg, time infinity, route intraperitoneal; conditions: in vivo
[11] = tested on: Cavia porcellus; test: Oral bioavailability in Dunkin Hartley guinea pig at 5 mg/kg; assay type: ADME, organism-based; conditions: in vivo
[12] = tested on: Cavia porcellus; test: Half life in Dunkin Hartley guinea pig at 5 mg/kg, po; assay type: ADME, organism-based; conditions: in vivo, BLD = below limit of detection
[13] = biological target: T3, Phosphotyrosine protein phosphatase (Mycobacterium tuberculosis) (UniProt A0A045ISB3); test: Inhibition of Mycobacterium tuberculosis H37Rv ATCC 35837 ptpB infected in human THP1 cells assessed as reduction in intracellular bacterial burden at 10 to 80 uM after 72 hrs post infection relative to DMSO-treated control; assay type: cell-based
T3 sequence (whole entry): T2 sequence (A0A045ISB3 whole entry)
How it was run: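 PMA-differentiated THP1 cells (1 × 10^6/well, RPMI with 10% FBS and 4 mM L-glutamine) received inhibitor in DMSO, then thawed M. tuberculosis at MOI 1:1. Washed after 3 h; medium and inhibitor renewed at 24 h. At 72 h, lysed in 0.05% SDS; 10-fold dilutions plated in duplicate on 7H10, CFU counted after 3 weeks at 37 °C; triplicate experiments.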

Sequence of Dual specificity protein phosphatase 3 (P51452 whole entry, the tested form may be a part): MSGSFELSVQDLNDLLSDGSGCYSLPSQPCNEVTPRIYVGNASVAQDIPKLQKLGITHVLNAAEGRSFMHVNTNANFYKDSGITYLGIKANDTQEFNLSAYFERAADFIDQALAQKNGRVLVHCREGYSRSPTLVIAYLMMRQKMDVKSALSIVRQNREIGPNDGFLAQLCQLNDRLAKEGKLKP

With `O=C(O)c1noc(-c2ccccc2)c1-c1cccc(-c2cc(Cl)c(O)c([N+](=O)[O-])c2)c1` the IC50 [1] was 313 µM, the IC50 [2] was 13 µM and the IC50 [3] was 30.2 µM. The Activity [4] was “Non-Toxic”.
For `O=C(O)c1noc(-c2ccccc2)c1-c1cccc(-c2cccc(O)c2)c1`, the IC50 [1] was greater than 100 µM, the IC50 [2] was 59 µM and the IC50 [3] was 95 µM.
`O=C(O)c1noc(-c2ccccc2)c1-c1cccc(-c2ccc(O)c(F)c2)c1` showed an IC50 [1] greater than 100 µM, an IC50 [2] of 40.2 µM and an IC50 [5] of 1500 nM. For the same compound, the IC50 [3] was 35.3 µM and the Activity [4] was “Non-Toxic”.
`Cc1cc(-c2cccc(-c3c(C(=O)O)noc3-c3ccccc3)c2)cc(C)c1O` gave an IC50 [1] greater than 100 µM, a Cmax [6] of 197 ng/mL and an IC50 [2] of 23.2 µM. For the same compound, the AUC [7] was “Bld”, the IC50 [3] was 36 µM and the t1/2 [8] was 1.4 h. The Cmax [9] was “Bld”, the AUC [10] was 399 ng·h/mL and the F [11] was less than 2.5%. The t1/2 [12] was “Bld”.
For `O=C(O)c1noc(-c2ccccc2)c1-c1cccc(-c2ccc(O)cc2)c1`, the IC50 [1] was greater than 100 µM, the IC50 [2] was 54 µM and the IC50 [5] was 2800 nM. For the same compound, the IC50 [3] was 74 µM and the Activity [4] was “Non-Toxic”.
With `COC(=O)c1c(O)cccc1OC/C=C/c1cccc(-c2cc(C(=O)O)no2)c1` [ISOXAZOLECARBOXYLIC ACID] the IC50 [5] was 7000 nM and the inhibition [13] was “Active”.
Work on `O=C(O)c1cc(-c2ccccc2)on1` yielded an IC50 [5] greater than 500000 nM.
